Experimental findings from ChEMBL document CHEMBL1146335, “Synthesis and biological activation of an ethylene glycol-linked amino acid conjugate of cyclic cidofovir” (Bioorg Med Chem Lett, 2007) are described below.

The structures appear in SMILES notation.

In one data set the test system is Human betaherpesvirus 5. Description: Antiviral activity against HCMV Towne in HFF cells by plaque reduction assay. The class given is functional, organism-based. As to conditions: Human betaherpesvirus 5, Towne. Put shortly: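 HFF cells in 24-well dishes infected with ~100 p.f.u./cm2 HCMV Towne (plaque-purified isolate Po). After adsorption, compounds (DMSO stocks diluted in growth medium) added at 4–8 concentrations in duplicate.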
On the technique in general: Plaques are areas of infected cells; plaque reduction assays count them against a control.

The nature of data set [1]: (§1) Half life in HFF cells in 37degC at 500 uM. Format: ADME, cell-based. The settings on record: human, HFF cells. The gist of the method:
(§2)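 Compound exposed at 37°C to homogenates of Caco-2 or HFF cells, or of rat liver or intestine. Samples taken at intervals from 0 to 3 h and analysed by HPLC. Half-life estimated as for the buffer stability study.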

The nature of data set [2]: Stability in phosphate buffer in pH 7 at 37 degC at 500 uM. The class given is physicochemical. Put shortly:
(§3)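 Compound (500 μM) incubated at 37°C in 50 mM phosphate buffer brought to the stated pH with HCl. Monitored over 3 hours; half-life in hours.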

The nature of data set [3]: (§4) Half life in Caco-2 cells in 37degC at 500 uM. The class given is ADME, cell-based, Colon. As to conditions: human, Caco-2 cells. Put shortly:
as §2

Data set [4] in a line: (§5) Half life in rat intestine in 37degC at 500 uM. Format: ADME, tissue-based. The settings on record: rat intestine. Put shortly: as §2
A short description of data set [5]: (§6) Half life in rat liver in 37degC at 500 uM. Format: ADME, tissue-based. The settings on record: rat liver. The gist of the method:
as §2

In the next data set the test system is KB. Description: Cytotoxicity against human KB cells at 100 uM. Format: functional, cell-based. The gist of the method: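 KB cells grown logarithmically for two days with compound, in triplicate. Growth read by spectrophotometric quantitation of crystal violet eluted from stained cells.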
Data set [6] in a line: Half life in Sprague-Dawley rat intestinal lumen in 37degC at 500 uM. Format: ADME. The gist of the method:
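Compound incubated at 37°C in intestinal perfusate from Sprague Dawley rats. Perfusate made by passing buffered solution (pH 6.5) through an isolated intestinal segment. Sampled between 0 and 3 h, analysed by HPLC, half-life estimated.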

The nature of data set [7]: Stability in phosphate buffer in pH 3 at 37 degC at 500 uM. The class given is physicochemical. As to conditions: pH 3, 500 µM. The gist of the method: as §3
The nature of data set [8]: Stability in phosphate buffer in pH 4 at 37 degC at 500 uM. The class given is physicochemical. As to conditions: pH 4, 500 µM. The gist of the method: as §3
Data set [9] can be described thus: Stability in phosphate buffer in pH 6 at 37 degC at 500 uM. Format: physicochemical. The gist of the method:
as §3

Data set [10] can be described thus: Stability in phosphate buffer in pH 5 at 37 degC at 500 uM. Format: physicochemical. The settings on record: pH 5, 500 µM. The gist of the method: as §3
In the next data set the test system is HFF. Described as §1. Format: ADME, cell-based. The settings on record: human, hff, 500 µM. The gist of the method:
as §2

In another data set the test system is Rattus norvegicus. Description: Bioavailability in rat at 3 mg, iv. Format: ADME, organism-based. As to conditions: in vivo, in the assay text read “0.1 mg” for “3 mg”. The gist of the method: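 Rat; drug injected directly into the gastrointestinal tract at 3 mg, with a 0.1 mg intravenous reference. Prodrug AUC summed the released cyclic parent and the intact prodrug. Bioavailability = dose-normalized GI AUC ÷ IV AUC, corrected for the IV vs oral dose difference.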

Data set [11] in a line: AUC (0 to infinity) in rat at 0.1 mg, iv. The arrangement: dose 0.1 mg, route intravenous, time infinity. As to conditions: plasma. Format: ADME, organism-based. The gist of the method:
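Rat; reference compound dosed intravenously at 0.1 mg. Plasma AUC from zero to infinity, dose normalized.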

For another data set, the system named is Caco-2. The description is as §4. As to conditions: human, caco-2, 500 µM. The class given is ADME, cell-based, Colon. Put shortly: as §2
In a further data set the test system is Intestine. The description is as §5. The class given is ADME, tissue-based. The settings on record: in vivo, 500 µM. The gist of the method:
as §2

The test system of a further data set is Liver. The data set is described as §6. The class given is ADME, tissue-based. The settings on record: in vivo, 500 µM. The gist of the method: as §2
The nature of data set [12]: Stability in phosphate buffer in pH 6.5 at 37 degC at 500 uM. The class given is physicochemical. The gist of the method: as §3

One may read the IC50 as the concentration that inhibits the measured activity by half. A low value points to greater potency. In the data set on Human betaherpesvirus 5, `Nc1nc2c(ncn2COC(CO)CO)c(=O)[nH]1` [GANCICLOVIR] gave an IC50 of 3000 nM.
The half-life is how long it takes for the measured level to halve. For the compound `CC(C)C(N)C(=O)OCCOP1(=O)CO[C@@H](Cn2ccc(N)nc2=O)CO1` (some centres undefined), the half-life at 500 µM was 1.17 h in data set [1]; 3.5 h in [2] (phosphate buffer, pH 7); 0.337 h in data set [3]; 0.208 h in data set [4]; 3.7 min in data set [5]; 2.36 h in data set [6] (Sprague-Dawley, rat intestinal lumen). This compound had a half-life at 500 µM in data set [9] (phosphate buffer, pH 6) of 16 h. The IC50 with Human betaherpesvirus 5 came to 680 nM. The Activity entry in the data set with KB was “Not toxic”. In addition, the Stability entry in data set [7], in data set [8] and in [10] was “Stable” throughout.
Broadly, the AUC(0-inf) is total exposure, with the tail of the curve extrapolated. On to `Nc1ccn(C[C@H]2COP(=O)(O)CO2)c(=O)n1` [CYCLIC CIDOFOVIR], for which the Stability result in the data set with HFF is listed as “Stable”; in data set [2] (buffer, pH 7, 500 µM) it was “Stable”; with Caco-2, “Stable”; in the data set with Intestine it was “Stable”; with Liver it was “Stable”; in data set [6] (in vivo, 500 µM), “Stable”. Also, the Stability entry in data set [7] is “Stable”; in data set [8] it was “Stable”; in [9] (buffer, pH 6, 500 µM), “Stable”; in [10] it was “Stable”. The F in the data set with Rattus norvegicus worked out at 100%. In addition, the AUC(0-inf) in [11] was found to be 472 ng·h/mL.
In turn, `Nc1ccn(C[C@H]2COP(=O)(OCCOC(=O)C(N)Cc3ccccc3)CO2)c(=O)n1` (some centres undefined) gave a half-life at 500 µM in data set [12] of 3.7 h. Besides, the Stability entry in data set [7], in [8] and in data set [10] was “Stable” each time.
